Assay results published in ChEMBL document CHEMBL3588772, “Synthesis, anti-mycobacterial activity and DNA sequence-selectivity of a library of biaryl-motifs containing polyamides” (Bioorg Med Chem, 2015).
Converted amounts (≈) assume the structure as drawn. The source made the active and inactive calls. The rule behind the calls is not given here.

Tests used:
[1] = system: Mycobacterium tuberculosis; experiment: Antimycobacterial activity against Mycobacterium tuberculosis H37Rv after 7 days; format: functional; conditions: 168 h
Outline: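 HT-SPOTi agar growth inhibition in 96-well format. Serially diluted DMSO solutions were mixed into Middlebrook 7H10 agar (kept at 55 °C) with 0.05% glycerol and 10% OADC. Controls were DMSO-only wells and isoniazid. Each well received 2×10³ CFU of culture (pre-grown rolling at 2 rpm or standing, 37 °C). Plates ran 7 days at 37 °C. MIC = lowest concentration with no visible growth.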

[2] = Binding affinity to 192 base-pair fragment HexB 5-ATTAAT-3 (unknown origin) at 1 to 10 uM after 30 mins by DNaSeI footprinting assay
Outline: (§1)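 Radiolabelled HexB fragment in 10 mM Tris–HCl pH 7.5 with 0.1 mM EDTA, mixed with ligand in 10 mM Tris–HCl pH 7.5 with 10 mM NaCl. Equilibrated 30 min at room temperature, then DNase I in 20 mM NaCl, 2 mM MgCl₂, 2 mM MnCl₂ for 1 min. Heated 100 °C 3 min, resolved on 8% denaturing polyacrylamide gels, phosphorimaged. GA purine markers and no-ligand control lanes included.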

[3] = system: unidentified; experiment: Binding affinity to 192 base-pair fragment HexB 5-ACATAT-3 (unknown origin) at 1 to 10 uM after 30 mins by DNaSeI footprinting assay; outline: as §1
[4] = Binding affinity to 5'-ACVHA-3' (V= A or G or C; H= C or T or A) (unknown origin) at 2 uM after 45 mins by ethidium bromide assay
Outline: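 Hairpin oligonucleotides from a 512-member five-bp library at 1 µM base pairs final with 4.4 µM ethidium bromide in 0.1 M Tris–HCl, 0.1 M NaCl, pH 8. Fluorescence read after 15 min at room temperature (ex 545, em 595 nm). Ligand added at 2 µM final (DMSO), read again after 45 min. Triplicates; % fluorescence reduction relative to no-drug and no-DNA controls.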

[5] = Binding affinity to 192 base-pair fragment HexB (unknown origin) at 1 to 10 uM after 30 mins by DNaSeI footprinting assay; outline: as §1
[6] = Binding affinity to 192 base-pair fragment HexB (unknown origin) at 5 to 10 uM after 30 mins by DNaSeI footprinting assay; outline: as §1
[7] = system: unidentified; experiment: Binding affinity to 192 base-pair fragment HexB 5-AATATT-3 (unknown origin) at 1 to 10 uM after 30 mins by DNaSeI footprinting assay; outline: as §1
[8] = Selectivity index, ratio of GIC50 for mouse RAW264.7 cells to MIC for Mycobacterium tuberculosis H37Rv; format: toxicity; conditions: read-out: Selectivity Index
Outline: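 Cytotoxicity was measured in mouse macrophage RAW264.7 cells by resazurin viability readout. GIC50 was interpolated at 50% viability versus untreated control. SI = GIC50 divided by the M. tuberculosis MIC from the agar spot assay.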

[9] = Cytotoxicity against mouse RAW264.7 cells; format: cell-based
Outline: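 RAW264.7 mouse macrophages assessed by resazurin viability assay. GIC50 interpolated at 50% viability versus control.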

[10] = system: unidentified; experiment: Binding affinity to 192 base-pair fragment HexB 5-TAATTA-3 (unknown origin) at 5 to 10 uM after 30 mins by DNaSeI footprinting assay; outline: as §1
[11] = Binding affinity to 192 base-pair fragment HexB 5-CAATTG-3 (unknown origin) at 5 to 10 uM after 30 mins by DNaSeI footprinting assay; outline: as §1
[12] = Binding affinity to 192 base-pair fragment HexB 5-TTATAA-3 (unknown origin) at 5 to 10 uM after 30 mins by DNaSeI footprinting assay; outline: as §1

Row | Structure (SMILES) | MIC [1] [µg/mL] | Activity [2] | Activity [3] | Activity [4] | Activity [5] | Activity [6] | Activity [7] | selectivity ratio [8] | GI50 [9] [µg/mL] | Activity [10] | Activity [11] | Activity [12]
1 | Cc1nc(-c2cnn(C)c2)sc1C(=O)Nc1cc(C(=O)Nc2cc(C(=O)NCCCN(C)C)n(C)c2)n(C)c1 | 31.2 (≈ 56.6 µM) | Active | Active | Active | Active | Active | Active | 8 | 250 (≈ 453 µM) |  |  | 
2 | CO[C@H]1/C=C/O[C@@]2(C)Oc3c(C)c(O)c4c(O)c(c(/C=N/N5CCN(C)CC5)c(O)c4c3C2=O)NC(=O)/C(C)=C\C=C\[C@H](C)[C@H](O)[C@@H](C)[C@@H](O)[C@@H](C)[C@H](OC(C)=O)[C@@H]1C [RIFAMPIN] | 0.05 (≈ 0.0608 µM) |  |  |  |  |  |  | 14000 | 700 (≈ 851 µM) |  |  | 
3 | NNC(=O)c1ccncc1 [ISONIAZID] | 0.05 (≈ 0.365 µM) |  |  |  |  |  |  | 60000 | 3000 (≈ 21900 µM) |  |  | 
4 | Cn1cc(NC(=O)c2cc(NC(=O)c3cc(NC=O)cn3C)cn2C)cc1C(=O)NCCC(=N)N [STALLIMYCIN] | 31.2 (≈ 64.9 µM) |  |  |  | Active | Active |  | 2 | 62.5 (≈ 130 µM) | Active | Active | Active
5 | CC(=O)Nc1cccc(-c2ccc(C(=O)Nc3cc(C(=O)Nc4cc(C(=O)NCCCN(C)C)n(C)c4)n(C)c3)o2)c1 | 125 (≈ 218 µM) |  |  |  |  |  |  | 4 | 500 (≈ 872 µM) |  |  | 
6 | Cc1nc(-c2ccsc2)sc1C(=O)Nc1cc(C(=O)Nc2cc(C(=O)NCCCN(C)C)n(C)c2)n(C)c1 | 250 (≈ 451 µM) |  |  |  |  |  |  | 0.25 | 62.5 (≈ 113 µM) |  |  | 
7 | CC(=O)Nc1ccc(-c2csc(C(=O)Nc3cc(C(=O)Nc4cc(C(=O)NCCCN(C)C)n(C)c4)n(C)c3)c2)cc1 | 62.5 (≈ 106 µM) |  |  |  |  |  |  | 1 | 62.5 (≈ 106 µM) |  |  | 
8 | CC(=O)Nc1ccc(-c2ccc(C(=O)Nc3cc(C(=O)Nc4cc(C(=O)NCCCN(C)C)n(C)c4)n(C)c3)o2)cc1 | 125 (≈ 218 µM) |  |  |  |  |  |  | 2 | 250 (≈ 436 µM) |  |  | 
9 | CC(=O)Nc1ccc(-c2cc(C(=O)Nc3cc(C(=O)Nc4cc(C(=O)NCCCN(C)C)n(C)c4)n(C)c3)n(C)c2)cc1 | 125 (≈ 213 µM) |  |  |  |  |  |  | 4 | 500 (≈ 852 µM) |  |  | 
